# From PubChem BioAssay
# FGF22 binding – FGF22 (human) thermal shift binding. Q9HCT0. recombinant FGF22 thermal shift, SYPRO orange fluorescence; percent of sucrose octasulfate shift, DMSO zero. activity (Tm shift, normalised), % at 9.99 µM. 340,000 tested, 1.5% active. AID 651658;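 active = mean Tm shift, scaled 0 neutral to 100 positive control, at about 1.3% or above, every replicate too, limit read from the data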
# NR2E3 ag-1 – activates human NR2E3 receptor; Q9Y5X4; CHO-S Gal4-NCOR/VP16-NR2E3 two-hybrid, luciferase; inhibition of corepressor binding, % at 3.98 µM; 360,000 tested, 0.35% active;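 active = inhibition above the mean of all tested compounds plus 3 SD, cut at about 70% in these data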;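 note: 0% = DMSO with NR2E3 transfected cells and 100% = cells lacking NR2E3 construct; higher means lower luciferase signal from less NR2E3 corepressor binding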
# Target sequence (Q9Y5X4 whole entry, looked up, the tested form may be a part): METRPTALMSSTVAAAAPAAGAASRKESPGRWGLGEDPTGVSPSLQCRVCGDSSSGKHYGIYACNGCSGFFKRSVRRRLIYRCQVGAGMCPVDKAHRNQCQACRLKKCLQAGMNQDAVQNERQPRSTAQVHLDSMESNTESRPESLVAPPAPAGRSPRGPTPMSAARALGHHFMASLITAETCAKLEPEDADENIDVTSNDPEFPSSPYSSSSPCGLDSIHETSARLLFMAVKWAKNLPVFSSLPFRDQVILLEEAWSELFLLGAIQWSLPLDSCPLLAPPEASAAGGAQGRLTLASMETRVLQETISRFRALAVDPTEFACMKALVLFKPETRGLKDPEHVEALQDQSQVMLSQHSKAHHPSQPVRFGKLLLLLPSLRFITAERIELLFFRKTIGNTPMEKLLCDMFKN
# 697 NFkB inh – lowers PMA/ionomycin-induced NF-kB signal in 697 B cells; 697 B-cell NF-kB luciferase reporter, 16 h; inhibition, % at 4 µM; 330,000 tested, 0.33% active; in the data active = inhibition above about 35%
# Jurkat NFkB inh – inhibitors of the PMA/ionomycin-induced NF-kB reporter in Jurkat cells; PMA/ionomycin-induced NF-kB luciferase reporter, luminescence; inhibition, % at 4 µM; 330,000 tested, 0.53% active; in the data active = inhibition above about 50%
# miR122 inh – inhibitors of miR-122 in Huh7 cells | Huh7 miR-122 Renilla luciferase sensor, 48 h; neutral wells = 0, positive control = 100 | activation (reporter increase), % at 12.5 µM | 340,000 tested, 0.3% active | AID 602342;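 active = mean replicate activation score at least 90 and every replicate individually at or above 90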;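 note: higher luciferase means less miR-122 activity so hits act as miR-122 inhibitors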
# NR2E3 ag-2 – NR2E3 (human) agonism. AID 2300. 320,000 tested, 0.12% active. inhibition of corepressor binding, % at 4.78 µM. Q9Y5X4. GST-NR2E3/biotin-RetCOR TR-FRET, 1536-well;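 active = percent inhibition above the cutoff of mean plus 3 SD of all tested compounds, set per screening campaign, cut at about 20% in these data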;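 note: 0% = DMSO wells and 100% = biotin wells as full block of FRET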
#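 Material – GST-tagged NR2E3 plus biotinylated RetCOR corepressor · Quantity – NR2E3 fusion 1.35 nM · Times – 5 h incubation at 4 °C · Medium – pH 7.5 Tris-based buffer · Technique – TR-FRET, Eu(K)-anti-GST donor, streptavidin-D2 acceptor, ex 340, em 617/671 nm · Benchmarks – high control biotin, low control 0.6% DMSO · Format – 1536-well plates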
# Numbers without * were called inactive; . = no result shown; [ ] = dose if it differs, or a comment. Rows were chosen to be rich in hits. Some 2.2% of all compounds tested hit in one or more screens of this group.
SMILES,FGF22 binding,NR2E3 ag-1,697 NFkB inh,Jurkat NFkB inh,miR122 inh,NR2E3 ag-2
Cc1nc(NCc2ccc(S(N)(=O)=O)cc2)c2c(C)c(C)sc2n1,0,-27,-4,0,-1,-1
O=C(CNC(=O)c1ccc(S(=O)(=O)N2CCCC2)cc1)N/N=C/c1ccccc1Cl,.,15,-3,-11,7,2
Cc1cc(C)c(S(=O)(=O)NCCn2ccc3ccccc32)c(C)c1,0,-15,-18,12,126*,3
CC(C)c1onc(C(=O)N2CCN(C(c3ccccc3)c3ccccc3)CC2)c1[N+](=O)[O-],0,-13,0,-3,-6,2
COc1ccc(-c2cc(C)no2)cc1S(=O)(=O)Nc1cccc(C)c1,0,-14,20,3,117*,1
CC(NCc1ccccc1O)c1ccccc1 (configuration not stated),43*,-5,12,4,0,1
C[C@H]1CN([C@@H](C)CO)S(=O)(=O)c2ccc(Br)cc2O[C@H]1CN(C)CC1CC1,0,.,.,.,2[16.7 µM],.
Cc1noc(C)c1S(=O)(=O)Nc1ccc2c(c1)C(=O)N([C@@H](C)CO)C[C@H](C)[C@@H](CN(C)C)OCCCC[C@H](C)O2,.,.,.,.,2[16.7 µM],.
CC(=O)c1ccc2c(c1)C1C=CCC1C(C(=O)O)N2 (configuration not stated),44*,-59,17,-4,-9,.
CC(C)(C)N1CC(C(=O)Nc2ccc(C(N)=O)cc2)CC1=O (configuration not stated),44*,32,.,.,-9,.
CO[C@H]1CN(C)C(=O)c2cc(NC(=O)CC(F)(F)F)ccc2OC[C@@H](C)N(C(C)=O)C[C@@H]1C,0,.,.,.,.,.
COCC#Cc1cnc2c(c1)C(=O)N([C@H](C)CO)C[C@@H](C)[C@H](CN(C)C(=O)NC1CCCC1)O2,1,.,.,.,0[16.7 µM],.
C[C@@H]1CN([C@H](C)CO)C(=O)Cc2cc(NC(=O)Nc3cccc4ccccc34)ccc2O[C@H]1CN(C)C(=O)Nc1ccc(C(F)(F)F)cc1,0,.,.,.,8[16.7 µM],.
C[C@@H]1CN([C@@H](C)CO)C(=O)c2cc(-c3ccccc3)cnc2O[C@@H]1CN(C)C,0,.,.,.,-3[16.7 µM],.
CC1(C#CC[N+]2(C)CCCCC2)CCC2C(O1)c1ccccc1OC2(C)C (configuration not stated),44*,8,-2,5,.,1
CC1=C(C(=O)OC(C)C)C(c2ccc(Cl)cc2)n2c(sc(=Cc3ccc(OCC(=O)O)cc3)c2=O)=N1 (configuration not stated),4.2*,2,.,.,-2,.
C[C@H](CO)N1C[C@H](C)[C@@H](CN(C)Cc2ccc(-c3ccccc3)cc2)Oc2ccc(NC(=O)Nc3cccc4ccccc34)cc2C1=O,1,.,.,.,-14[16.7 µM],.
Cc1ccc2nc(SCc3nc4cc(Cl)ccc4c(=O)[nH]3)[nH]c2c1,43*,-22,-40,-1,.,1
O=C(O)c1ccc(S(=O)(=O)NC2CCCc3ccccc32)cc1 (configuration not stated),.,-8,13,6,0,3
COc1cc(CCC(=O)OCC(N)=O)cc(OC)c1OC,43*,-33,-9,-8,2,-1
O=C(N[C@H]1CC[C@H](CCNC(=O)C2CCOCC2)O[C@@H]1CO)c1ccncc1,0,.,.,.,.,.
CCOc1ccc(S(=O)(=O)Nc2cccc(C)c2)c2cccnc12,43*,-20,-13,-6,74,4
C[C@H]1CCCCO[C@H](CN(C)Cc2ccc(C(=O)O)cc2)[C@@H](C)CN([C@@H](C)CO)C(=O)c2cc(NC(=O)Nc3ccc(F)cc3)ccc2O1,.,.,.,.,6[16.7 µM],.
O=C(NN=Cc1ccc2c(c1)OCO2)C1CC1,43*,-44,.,.,.,.
Cc1cc(C)n(Cc2ccc(C(=O)O)cc2)n1,0,-13,16,10,.,1
CN(C)S(=O)(=O)c1cc(C(=O)NCc2ccccc2)c(Cl)cc1Cl,43*,-26,7,-7,.,1
COC(=O)[C@]1(Cc2ccccc2)N[C@H](CN(C)C(=O)COc2ccccc2)[C@@H]2C(=O)N(C)C(=O)[C@@H]21,43*,-28,16,-3,.,.
